Screening results: PubChem, several laboratories
NALP1 yeast inh: inhibitors of NALP1 inflammasome in yeast; actives 0.61% (n = 280,000); S. cerevisiae NALP1/ASC/caspase-1 growth, X-gal OD620, 72 h; AID 2071; inhibition, % at 10 µM; in the data active means inhibition mostly above about 24%, no sharp cut-off; inactive means mostly below about 32%
T cruzi inh: T. cruzi replication inhibition | T. cruzi beta-gal in NIH3T3, luminescence, 90 h | inhibition, % (concentration not given with the values) | actives 1.4% (n = 300,000) | AID 1885;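 active means mean inhibition across valid replicates above about 55%, limit read from the data; inconclusive means mean below that limit but half or more replicates reach it; inactive means mean below it, under half of replicates reach it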;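 further: signal also drops with host cell toxicity which is not excluded here; 0% = plate median of DMSO wells and 100% = zero luminescence signal; higher percent means less beta-gal luminescence so fewer parasites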
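Test system: β-gal T. cruzi (Tulahuen C4) inside NIH/3T3 cells / Quantity: 5,000 cells/well / Measured by: luminescence from GalScreen with 0.05% NP40, read after 60 min / Medium: DMEM plus 2% FBS / Measure: parasite load inhibition, % / Reagent: Tulahuen C4 trypomastigotes, 5000/well / Schedule: co-culture of at least 90 h after 3 h attachment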
NLRP3 yeast inh: NALP3 inhibition in yeast; inhibition, % at 10 µM; actives 0.39% (n = 330,000); Yeast reconstituted NLRP3/ASC/caspase-1, beta-gal luminescence, 24 h;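 active means inhibition of 50% or more; inactive means inhibition below 50%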;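 further: plate controls were induced DMSO wells for no effect and uninduced yeast grown without galactose for full effect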
PolyA inh: yeast polyadenylation inhibition; AID 1875; S. cerevisiae SKY197-pL101 polyadenylation reporter, beta-gal luminescence; efflux-impaired pdr1/pdr3 knockout yeast; score 100 = 6 SD above DMSO; actives 0.02% (n = 300,000); activity score, % at 12 µM;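 active means lowest replicate activity score at least 50, where 100 means six control SD above control mean; inconclusive means lowest score under 50 but half or more replicates reach 50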;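 further: yeast exposed to compound for 9 h at 30 °C; higher score means more reporter readthrough which indicates perturbed polyadenylation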
Calb FLC: C. albicans growth modulation with fluconazole | actives 0.57% (n = 300,000) | AID 1979 | growth inhibition, % (no concentration beside the values) | C. albicans CaCi-2 + fluconazole, Alamar Blue growth, 48 h;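 active means growth inhibition above about 58% in most replicates, limit read from the data, passing the limit was not always enough; inconclusive means exactly half the replicates above a set limit; inactive means most replicates below a set limit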;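 further: all wells also contain fluconazole at 8 µg/ml as a sub-toxic cotreatment; 0% = median of DMSO wells and 100% = median of geldanamycin control wells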
Lmaj promast: Leishmania major promastigote growth inhibition | Leishmania major promastigotes, resazurin fluorescence viability | actives 9% (n = 200,000) | inhibition, % at 10 µM; in the data active means inhibition above about 50%;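 further: promastigotes grown with compound for 44 hours at 28 °C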
Active calls of the source: *; ? = inconclusive; . = no result shown. The full list was thinned out, with hits kept by preference.

SMILES	NALP1 yeast inh	T cruzi inh	NLRP3 yeast inh	PolyA inh	Calb FLC	Lmaj promast
COC(=O)c1cc2occc2n1Cc1nc(-c2ccc(Cl)cc2)oc1C	16	5	-6	0	-7	-3
COc1ccc(Cc2nc3ccc(C(=O)N(C)CC4COCCO4)cc3o2)cc1 (configuration not stated)	7	-2	0	12	2	.
Cc1ccc(C)c(NC(=O)COC(=O)c2cc(=O)c3ccccc3o2)c1	.	.	-1	.	.	.
CC(C)N(CCCNC(=O)c1nn(C)c2c1CS(=O)(=O)c1ccccc1-2)Cc1ccccc1	-1	2	5	-10	-2	.
COc1cccc(-n2c(CN3CCN(Cc4ccccc4)CC3)nc3ccc([N+](=O)[O-])cc3c2=O)c1	-38	44	16	-26	-4	76*
Cc1ccc(-c2csc(NC(=O)COC(=O)c3cccc(S(=O)(=O)N4CCOCC4)c3)n2)cc1	-15	1	4	-16	-18	-7
COc1ccc(S(=O)(=O)NCC2CCCN(Cc3ccccc3C)C2)cc1 (configuration not stated)	10	21	20	0	-17	99*
CCOC(=O)Cn1nnnc1C(C(C)C)N(Cc1cccs1)Cc1cc2cc(C)ccc2[nH]c1=O (configuration not stated)	7	41	-4	0	7	26
Cn1nc([N+](=O)[O-])nc1Oc1ccc2ccccc2c1	6	47	1	-7	9	9
CCn1c(CNC(=O)c2ccccc2OC)nnc1SCC(=O)c1ccc(F)cc1	-13	8	8	20	7	.
O=C(CCc1nc2ccccc2c(=O)[nH]1)NCCN1C(=O)S/C(=C\c2ccc(Cl)cc2Cl)C1=O	.	-6	6	-15	7	.
N=c1c(C(=O)NCc2ccc(F)cc2)cc2c(=O)n3ccccc3nc2n1Cc1cccnc1	10	70*	27	-8	-7	71*
CCOc1ccc2c(c1)C(=NNC(=O)c1ccncc1)c1cc(OCC)ccc1-2	20	60*	23	-4	3	100*
CCc1ccc(NC(=S)NC2CC3CCCC(C2)N3Cc2cccs2)cc1 (configuration not stated)	8	56*	6	3	-19	91*
CS(=O)(=O)N(CC(=O)NCCSc1ccc(Cl)cc1)c1ccc2c(c1)OCO2	32	17	21	0	-1	-4
Cc1csc(NC(=O)CSc2ccc3nnc(-c4ccncc4)n3n2)n1	18	-11	-2	20	-14	4
CCOc1ccc(NC(=O)CC2C(=O)N(C)C(=S)N2Cc2ccco2)cc1 (configuration not stated)	19	-26	-1	-16	0	-3
CC1(C)CCC[C@]2(C)[C@H]3Cc4cc(O)ccc4O[C@]3(C)CC[C@@H]12	.	.	43	.	.	.
COc1ccc(C2CC(c3ccccc3)=NN2c2ccc(C(N)=O)cc2)cc1 (configuration not stated)	-1	10	19	9	32	.
Cc1ccc(OCCCN(C)C)c(Br)c1	9	26	-5	7	-8	60*
CSc1cccc(NC(=S)N2CCC(N(C)C(C)C)CC2)c1	10	1	2	7	-18	62*
CC1(C)CC(=O)C=C(c2cccs2)C1	.	-24	-4	-26	-4	.
NCCCCCc1nnc(SCc2ccc(Cl)c(Cl)c2)o1	-1	2	29	3	2	100*
CCOC(=O)CC1=NN(c2ccccc2)C(=O)/C1=C\c1ccc(N(C)C)cc1	15	4	18	-18	0	96*
CC(C(=O)N1CCCc2c1c(=O)oc1ccc(O)cc21)N1CCc2ccccc2C1 (configuration not stated)	16	21	22	3	-8	95*
SMILES	NALP1 yeast inh	T cruzi inh	NLRP3 yeast inh	PolyA inh	Calb FLC	Lmaj promast
COc1ccc(N2CCN(C(CNC(=O)C(=O)NCC(OC)OC)c3ccco3)CC2)cc1 (configuration not stated)	12	-7	10	-12	11	.
O=C(NCC(c1ccco1)N1CCCC1)c1ccc(S(=O)(=O)Nc2ccccc2F)cc1 (configuration not stated)	.	22	10	24	-8	.
CN1CCC(N(C)C(=S)Nc2ccc(F)cc2)CC1	-17	-9	15	3	-4	-1
CCCCC(=O)Nc1cccc(NC(=S)NC(C)=O)c1	10	-7	16	3	-4	-3
O=C1CN2C(=Nc3ccc(Cl)cc3C2c2ccccc2)CN1 (configuration not stated)	16	17	5	3	88*	-7
CC(=O)NC1(c2ccccc2)CCN(c2cc(C)nc(-c3ccccc3)n2)CC1	40*	-9	1	26	-35	21
COc1ccc(CC(C)N2CCN(c3ccccc3)CC2)cc1OC (configuration not stated)	1	12	4	-6	-19	78*
O=C(NCc1ccc(Cl)cc1)c1ccc(-c2ccccc2C(F)(F)F)o1	17	-27	0	-20	0	-2
COc1cc(C(=O)Nc2nc(-c3cc(C)ccc3C)c(C)s2)ccc1OCC(=O)Nc1ccc(F)cc1	18	-15	0	0	2	-3
CCCCCC(=O)Nc1nc(C)c(-c2csc(Nc3ccccc3OC)n2)s1	14	-6	13	0	-10	73*
COc1cc2nc(NCC3CCCO3)n3nc(-c4cccnc4)nc3c2cc1OC (configuration not stated)	37*	13	4	-7	0	49
CCC(C)NC(=O)c1cc2c(=O)n3cccc(C)c3nc2s1 (configuration not stated)	14	3	34	0	13	.
CC(=O)c1cccc(NC(=S)NC(=O)c2cccc(C)c2)c1	26	13	.	15	24	51*
Cc1ccc(C(=O)C2CCN(CC(=O)N3CCN(c4ccc(F)cc4)CC3)CC2)cc1	17	51	27	.	-28	89*
O=C(CCC(=O)N1CCCC1)N1CCCC1	5	-5	1	2	-20	.
Oc1c(Br)cc(Br)cc1C=Nc1cccnc1	45*	14	24	-8	-6	.
CCc1cc(C(=O)OC)c(NC(=O)C2CC(=O)NN2Cc2ccccc2)s1 (configuration not stated)	7	16	3	-3	9	99*
CCOC(=O)C1=C(CS(=O)(=O)c2ccccc2)NC(=O)NC1c1cc(OC)c(O)c(OC)c1 (configuration not stated)	18	-11	2	-12	-3	.
OC1c2cc(Br)ccc2N=C2CCCN21 (configuration not stated)	28	55*	43	-19	19	.
CCC(CO)NCc1ccc(-c2ccccc2)cc1 (configuration not stated)	35	30	-14	-10	0	89*
CC1=CC(=O)C=C(C)C1=NOC(=O)/C=C\c1ccccc1	-11	-31	-17	-3	35	53*
N#CC(C#N)=C1C=CC=CN1/C(=C\c1ccco1)C(=O)c1ccc(-c2ccccc2)cc1	26	.	.	.	.	100*
Cc1nn(Cc2ccccc2)c2sc(C(=O)N3CCN(Cc4ccc5c(c4)OCO5)CC3)cc12	.	50	20	7	-7	75*
CCc1cc2c(=O)c(-c3ccc4c(c3)OCCO4)coc2c(CN2CCCCC2C)c1O (configuration not stated)	-8	56*	21	0	30	8
COc1ccc(CNC(=O)Cn2c(=O)oc3ccccc32)cc1OC	43*	.	14	.	.	-3
Cc1ccc(OCCCCN2CCCCC2)cc1	-9	-23	-4	9	-4	.
COc1cccc(CNCC(O)(c2ccc(Cl)cc2)c2ccc(Cl)cc2)c1	18	25	24	-4	-19	65*
CC(C)NC(=O)COC(=O)c1cccc(NS(=O)(=O)/C=C/c2ccccc2)c1	14	2	7	4	103*	-3
Cc1cc(C)c(OCC(=O)Nc2nc(-c3ccccn3)cs2)c(C)c1	-8	70*	2	-22	1	87*
